Data from ChEMBL document CHEMBL1125259, “Lipophilic glycosyl phosphotriester derivatives of AZT: synthesis, NMR transmembrane transport study, and antiviral activity” (1991).

What was measured:
Type in all cases: functional
[1] = molecular target: Human immunodeficiency virus type 1 reverse transcriptase (Human immunodeficiency virus 1) (UniProt Q72547); assay: Percent inhibition measured as the production of HIV reverse transcriptase (RT) in culture supernatant of monocytic U937 on at 7 days at a concentration 1 uM
Outline: (§1)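 U937 cells in RPMI 1640 with 5% heat-inactivated FCS, penicillin, streptomycin and polybrene (2 μg/mL), 37 °C, 5% CO2. Infected with HIV-1 LAV-Bru; compounds diluted in PBS. 50 μL supernatant aliquots were assayed for RT: 1 h, 37 °C, pH 7.8, Mg2+, poly(rA)-oligo(dT), [3H]dTTP, TCA-pyrophosphate stop, filter counting. % inhibition = 100 − 100 × (treated cpm / virus-control cpm).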

[2] = molecular target: Human immunodeficiency virus type 1 reverse transcriptase (Human immunodeficiency virus 1) (UniProt Q72547); assay: Percent inhibition measured as the production of HIV reverse transcriptase (RT) in culture supernatant of monocytic U937 on at 11 days at a concentration 1 uM; outline: as §1
[3] = molecular target: Human immunodeficiency virus type 1 reverse transcriptase (Human immunodeficiency virus 1) (UniProt Q72547); assay: Compounds were evaluated for anti-RT activity by MTT dose and % cell / viability was reported at 13 days of culture
[4] = molecular target: Human immunodeficiency virus type 1 reverse transcriptase (Human immunodeficiency virus 1) (UniProt Q72547); assay: Compounds were evaluated for anti-RT activity at 0 days of culture
Outline: (§2)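 HIV-1 (12 500 CCID50) was preincubated with compound at 25 µM final for 60 min at 37 °C, pelleted by ultracentrifugation and resuspended. RT was measured at once with poly(rA)-oligo(dT) and ³H-dTTP (1 h, 37 °C, cpm). Treated virus was then put on CEM-C113 cells for 60 min and replaced with compound-free medium. Supernatant RT was read at days 7 and 9.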

[5] = molecular target: Human immunodeficiency virus type 1 reverse transcriptase (Human immunodeficiency virus 1) (UniProt Q72547); assay: Percent inhibition evaluated for anti-RT activity at 0 days of culture; design: concentration or dose not given beside the values; details: concentration not given here; outline: as §2
[6] = molecular target: Human immunodeficiency virus type 1 reverse transcriptase (Human immunodeficiency virus 1) (UniProt Q72547); assay: Compounds were evaluated for anti-RT activity by MTT dose and % cell / viability was reported at 7 days of culture
Outline: (§3)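 HIV-1 was preincubated with compound at 25 µM for 60 min at 37 °C, pelleted, and added to CEM-C113 cells (1×10^5 cells/mL) for 60 min at 37 °C. Medium was then replaced without compound. At days 7 and 9, viability was read by MTT assay on 100 µL of cell suspension.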

[7] = tested on: CCRF-CEM; assay: Concentration that reduced by 50% the HIV induced CPE (cytopathic effect) on day 7.; details: Homo sapiens, 168 h, read-out: ED50 (the source's name)
Outline: (§4)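 CEM-C113 cells (1×10^5 cells/mL) were infected with HIV-1 LAV-Bru or mock-infected, with compound dilutions in triplicate, for at least 7 days. Medium with or without drug was renewed every 3–4 days for longer runs. MTT absorbance was read at 540 nm. CD50 = 50% reduction of mock-infected absorbance; ED50 = dose giving 50% protection from CPE. Values are averages of at least two experiments.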

[8] = molecular target: Human immunodeficiency virus type 1 reverse transcriptase (Human immunodeficiency virus 1) (UniProt Q72547); assay: Percent inhibition evaluated for anti-RT activity at 9 days of culture; design: concentration or dose not given beside the values; details: concentration not given here; outline: as §2
[9] = molecular target: Human immunodeficiency virus type 1 reverse transcriptase (Human immunodeficiency virus 1) (UniProt Q72547); assay: Compound ability to inhibit the production of HIV reverse transcriptase (RT) in preinfected PBL (peripheral blood lymphocytes) at 14 days at a concentration 1 uM
Outline: (§5)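 PBL were infected with HIV-1 for 1 h at 37 °C, washed twice, and resuspended in complete medium with 10% interleukin-2 and anti-human α-interferon (1000 units/mL). Cells were plated at 1×10^6 cells/well with or without compound. At each time point, 50 µL supernatant was taken for RT assay ([³H]dTTP incorporation, cpm).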

[10] = tested on: CCRF-CEM; assay: Concentration that reduced by 50% the HIV induced CPE (cytopathic effect) on day 11.; details: Homo sapiens, 264 h, read-out: ED50 (the source's name); outline: as §4
[11] = tested on: CCRF-CEM; assay: Concentration required to reduce the viability of uninfected cells (CEM-CL13) by 50% on day 19.; details: Homo sapiens, 456 h, read-out: CD50 (the source's name); outline: as §4
[12] = molecular target: Human immunodeficiency virus type 1 reverse transcriptase (Human immunodeficiency virus 1) (UniProt Q72547); assay: Compound ability to inhibit the production of HIV reverse transcriptase (RT) in culture supernatant of CEM-CL13 on at 26 days at a concentration 0.2 uM
Outline: (§6)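 CEM-C113 cells in RPMI 1640 with 5% heat-inactivated FCS and polybrene (2 µg/mL) were plated at 1×10^5 cells/mL with compound in PBS, in triplicate, and infected with HIV-1 LAV-Bru. From day 7, every 3–4 days, fresh medium with or without drug was added and 50 µL supernatant was taken for RT microassay. The RT microassay used poly(rA)-oligo(dT) and (methyl-³H)dTTP for 1 h at 37 °C, with TCA precipitation, read as cpm/50 µL.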

[13] = molecular target: Human immunodeficiency virus type 1 reverse transcriptase (Human immunodeficiency virus 1) (UniProt Q72547); assay: Compound ability to inhibit the production of HIV reverse transcriptase (RT) in culture supernatant of monocytic U937 on at 7 days at a concentration 1 uM
Outline: (§7)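 HIV-1-infected monocytic U937 cultures were kept up to 14 days with compound. Supernatant RT activity was measured as for CEM-C113, as [³H] cpm/50 µL. % inhibition = 100 − 100 × (cpm of treated samples / cpm of control virus).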

[14] = molecular target: Human immunodeficiency virus type 1 reverse transcriptase (Human immunodeficiency virus 1) (UniProt Q72547); assay: Compound ability to inhibit the production of HIV reverse transcriptase (RT) in preinfected PBL (peripheral blood lymphocytes) at 7 days at a concentration 1 uM; outline: as §5
[15] = molecular target: Human immunodeficiency virus type 1 reverse transcriptase (Human immunodeficiency virus 1) (UniProt Q72547); assay: Compound ability to inhibit the production of HIV reverse transcriptase (RT) in culture supernatant of monocytic U937 on at 11 days at a concentration 1 uM; outline: as §7
[16] = molecular target: Human immunodeficiency virus type 1 reverse transcriptase (Human immunodeficiency virus 1) (UniProt Q72547); assay: Compounds were evaluated for anti-RT activity by MTT dose and %protection was reported at 13 days of culture
[17] = molecular target: Human immunodeficiency virus type 1 reverse transcriptase (Human immunodeficiency virus 1) (UniProt Q72547); assay: Compound ability to inhibit the production of HIV reverse transcriptase (RT) in preinfected PBL (peripheral blood lymphocytes) at 7 days at a concentration 5 uM; outline: as §5
[18] = molecular target: Human immunodeficiency virus type 1 reverse transcriptase (Human immunodeficiency virus 1) (UniProt Q72547); assay: Compound ability to inhibit the production of HIV reverse transcriptase (RT) in culture supernatant of monocytic U937 on at 14 days at a concentration 1 uM; outline: as §7
[19] = tested on: CCRF-CEM; assay: Concentration required to reduce the viability of uninfected cells (CEM-CL13) by 50% on day 7.; details: Homo sapiens, 168 h, read-out: CD50 (the source's name); outline: as §4
[20] = molecular target: Human immunodeficiency virus type 1 reverse transcriptase (Human immunodeficiency virus 1) (UniProt Q72547); assay: Compounds were evaluated for anti-RT activity by MTT dose and % cell / viability was reported at 9 days of culture; outline: as §3
[21] = molecular target: Human immunodeficiency virus type 1 reverse transcriptase (Human immunodeficiency virus 1) (UniProt Q72547); assay: Compound ability to inhibit the production of HIV reverse transcriptase (RT) in culture supernatant of CEM-CL13 on at 15 days at a concentration 0.2 uM; outline: as §6
[22] = molecular target: Human immunodeficiency virus type 1 reverse transcriptase (Human immunodeficiency virus 1) (UniProt Q72547); assay: Compounds were evaluated for anti-RT activity by MTT dose and %protection was reported at 9 days of culture; outline: as §3
[23] = molecular target: Human immunodeficiency virus type 1 reverse transcriptase (Human immunodeficiency virus 1) (UniProt Q72547); assay: Percent inhibition evaluated for anti-RT activity at 7 days of culture; design: concentration or dose not given beside the values; details: concentration not given here; outline: as §2
[24] = molecular target: Human immunodeficiency virus type 1 reverse transcriptase (Human immunodeficiency virus 1) (UniProt Q72547); assay: Compound ability to inhibit the production of HIV reverse transcriptase (RT) in preinfected PBL (peripheral blood lymphocytes) at 10 days at a concentration 1 uM; outline: as §5
[25] = molecular target: Human immunodeficiency virus type 1 reverse transcriptase (Human immunodeficiency virus 1) (UniProt Q72547); assay: Compound ability to inhibit the production of HIV reverse transcriptase (RT) in preinfected PBL (peripheral blood lymphocytes) at 21 days at a concentration 5 uM; outline: as §5
[26] = molecular target: Human immunodeficiency virus type 1 reverse transcriptase (Human immunodeficiency virus 1) (UniProt Q72547); assay: Compounds were evaluated for anti-RT activity at 7 days of culture; outline: as §2
[27] = molecular target: Human immunodeficiency virus type 1 reverse transcriptase (Human immunodeficiency virus 1) (UniProt Q72547); assay: Compound ability to inhibit the production of HIV reverse transcriptase (RT) in preinfected PBL (peripheral blood lymphocytes) at 10 days at a concentration 5 uM; outline: as §5

| SMILES | inhibition [1] [%] | inhibition [2] [%] | Cell viability [3] [%] | Activity (c.p.m. 50ul-1) [4] | Cell viability [6] [%] | EC50 [7] [µM] | inhibition [8] [%] | EC50 [10] [µM] | CC50 [11] [µM] | Activity (c.p.m. 50ul-1) [12] | Activity (c.p.m. 50ul-1) [13] | Activity (c.p.m. 50ul-1) [14] | Activity (c.p.m. 50ul-1) [15] | Protection [16] [%] | Activity (c.p.m. 50ul-1) [18] | CC50 [19] [µM] | Cell viability [20] [%] | Activity (c.p.m. 50ul-1) [21] | Protection [22] [%] | inhibition [23] [%] | also measured |
| --- | --- | --- | --- | --- | --- | --- | --- | --- | --- | --- | --- | --- | --- | --- | --- | --- | --- | --- | --- | --- | --- |
| Cc1cn([C@H]2C[C@H](N=[N+]=[N-])[C@@H](COP(=O)(O)OC[C@H]3OC(O)[C@H](O)[C@@H](O)[C@@H]3O)O2)c(=O)[nH]c1=O (stereo partly drawn) | 36 | 0 | 17 | 32000 | 50 | 0.2 | 10 | 0.16 | 38 | 65000 | 158000 | 1010 | 145000 | 0 | 17000 | 30 | 34 | 750 | 13 | 70 | inhibition [5]: 0%; Activity (c.p.m. 50ul-1) [9]: 408; Activity (c.p.m. 50ul-1) [17]: 890; Activity (c.p.m. 50ul-1) [24]: 771; Activity (c.p.m. 50ul-1) [25]: 373; Activity (c.p.m. 50ul-1) [26]: 19000; Activity (c.p.m. 50ul-1) [27]: 798 |
| Cc1cn([C@H]2C[C@H](N=[N+]=[N-])[C@@H](COP(=O)(O)OCCO[C@H]3O[C@H](CO)[C@@H](O)[C@H](O)[C@@H]3O)O2)c(=O)[nH]c1=O | 0 | 0 | 20 | 30000 | 39 | 0.16 | 0 | 0.15 | 30 | 70000 | 306000 | 923 | 174000 | 7 | 25000 | 25 | 28 | 2600 | 12 | 25 | inhibition [5]: 0%; Activity (c.p.m. 50ul-1) [9]: 39700; Activity (c.p.m. 50ul-1) [17]: 855; Activity (c.p.m. 50ul-1) [24]: 4400; Activity (c.p.m. 50ul-1) [25]: 3380; Activity (c.p.m. 50ul-1) [26]: 47000; Activity (c.p.m. 50ul-1) [27]: 1100 |
| Cc1cn([C@H]2C[C@H](N=[N+]=[N-])[C@@H](CO)O2)c(=O)[nH]c1=O [ZIDOVUDINE] | 85 | 7 | 34 | 19000 | 100 | 0.12 | 76 | 0.12 | 26 | 28000 | 36000 | 972 | 134000 | 26 | 37000 | 26 | 79 | 1100 | 76 | 92 | Activity (c.p.m. 50ul-1) [9]: 2020; Activity (c.p.m. 50ul-1) [17]: 965; Activity (c.p.m. 50ul-1) [24]: 757; Activity (c.p.m. 50ul-1) [25]: 542; Activity (c.p.m. 50ul-1) [26]: 5000; Activity (c.p.m. 50ul-1) [27]: 984 |
| CCCCCCCCCCCCCCCCOP(=O)(OCCO[C@H]1O[C@H](CO)[C@@H](O)[C@H](O)[C@@H]1O)OCC1OC(n2cc(C)c(=O)[nH]c2=O)CC1N=[N+]=[N-] (stereo partly drawn) | 0 | 0 | 12 | 13000 | 41 | 0.18 | 0 | 1 | 3.4 | 61000 | 401000 | 30200 | 243000 | 0 | 55000 | 20 | 25 | 2400 | 4 | 0 | inhibition [5]: 26%; Activity (c.p.m. 50ul-1) [24]: 60200; Activity (c.p.m. 50ul-1) [26]: 81000 |
